Key:
KB [1] = assay: Antiproliferative SRB assay, KB; format: cell-based, human; conditions: positive control
Method in brief: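 Human nasopharyngeal epidermoid carcinoma KB cells, tested in a panel with A-549, P-gp-expressing KBVIN and DU145 lines. Cytotoxicity was read by the sulforhodamine B (SRB) method, with a reference compound run alongside. GI50 is the molar drug concentration causing 50% tumor cell growth inhibition.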

DU145 = conditions: read-out: GI50, DU145, prior hit; cited from earlier work
A549 = conditions: read-out: GI50, A549, prior hit; cited from earlier work
KB [2] = conditions: prior hit; cited from earlier work

SMILES	GI50 ± SD, KB (KB [1])	GI50 ± SD, KB (KB [1]; listed as paclitaxel)	GI50 (DU145)	GI50 (A549)	GI50, KB (KB [2])
CC(=O)O[C@H]1C(=O)[C@@]2(C)[C@H]([C@H](OC(=O)c3ccccc3)[C@]3(O)C[C@H](OC(=O)[C@H](O)[C@@H](NC(=O)c4ccccc4)c4ccccc4)C(C)=C1C3(C)C)[C@]1(OC(C)=O)CO[C@@H]1C[C@@H]2O [Paclitaxel]	0.00777 ± 0.00084 µM	0.008 µM			
COc1ccc(Nc2nc(Cl)ccc2[N+](=O)[O-])cc1 [1a, 6-chloro-N-(4-methoxyphenyl)-3-nitropyridin-2-amine]			3.83 µM	13.5 µM	7.19 µM

From article PMC3546147 (Bioorganic & medicinal chemistry, 2012)
